Measured values from publication PMC2978023 (Journal of immunology (Baltimore, Md. : 1950), 2008).
Values joined by “and” are separate entries in the source; they are usually repeats but may differ in a detail not shown here. Identical values can stand only once.

Columns and labels:
apoptotic PMNs = experiment: Competition with annexin V-FITC binding to apoptotic PMNs; type: cell-based, human; conditions: 0–10 μM, data not shown
ERK1/2 [1] = experiment: ERK1/2 phosphorylation in PMNs, Western blot; type: cell-based, human; conditions: PMN stimulated with 1 nM PMA, 30 min, 37 °C; proteins 1 μM, peptides 100 μM
Procedure, shortened: (§1)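 Human PMNs stimulated with 1 nM PMA were incubated with ligands for 30 min at 37°C in HBSS with 1 mM CaCl₂, 1 mM MgCl₂, 0.1% BSA, pH 7.4. Cells were lysed in ice-cold Tris/EDTA/detergent buffer with phosphatase and protease inhibitors. Equal protein was immunoblotted for phospho- and total Akt or ERK1/2, with actin. Inhibition arm: 20 min pretreatment at 37°C with 10 μM Akt inhibitor, 50 μM PD98059, 50 nM NIF, or F(ab′)₂ anti-αM or anti-MHC-1 (20 μg/ml), then 1 μM Plg.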

Akt [2] = experiment: Akt phosphorylation in transfected K562 cells, Western blot; type: cell-based, human; conditions: 37 °C
Procedure, shortened: (§2)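 Transiently transfected K562 cells (αM, β2, αMβ2 or mock) were exposed to ligands for 30 min at 37°C and lysed in ice-cold buffer. Equal protein was run on SDS-PAGE and blotted with the PathScan Multiplex Western Cocktail I, then reprobed for total ERK1/2; blots shown are representative of three experiments.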

[3] = tested on: αM^(Ile316→Gly)β2 on K562 cells; experiment: Adhesion of K562 cells expressing αM^; type: cell-based, human; conditions: K562 αM^(Ile316→Gly)β2, data not shown
[4] = tested on: mock-transfected K562 cells; experiment: Apoptosis of mock-transfected K562 cells, annexin V, FACS; type: cell-based, human; conditions: 16 h, 37 °C; proteins 1 μM, peptides 100 μM; no ligand 81 ± 8; mean ± SEM, n = 5
αMβ2 on K562 cells = experiment: Soluble ligand binding to K562 cells expressing αMβ2, FACS; design: species or system human; conditions: 40 min, 37 °C
Procedure, shortened: (§3)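 Transiently transfected K562 cells were incubated with soluble Alexa 488-labelled Plg or Ang(1–4) for 40 min at 37°C in HBSS containing 1 mM CaCl₂ and 1 mM MgCl₂. Cells were washed twice and bound ligand was quantified by FACS; three independent experiments. For inhibition, cells were pretreated for 20 min at 37°C with function-blocking anti-αM or anti-β2 mAbs (20 μg/ml) or NIF (20 nM).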

αMβ2 = αMβ2 clustering on PMNs, fluorescence microscopy; type: cell-based, human; conditions: 4 h, 37 °C; proteins 1 μM, peptides 100 μM; anti-αM OKMI staining; four donors
Procedure, shortened: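 Human PMNs were exposed to ligands (proteins 1 μM, peptides 100 μM) for 4 h at 37°C, or to 1 μM Plg together with clustering inhibitors at the final concentrations used in apoptosis assays. Cells were fixed in 4% paraformaldehyde and stained with anti-αM mAb OKMI plus Alexa 488 goat anti-mouse IgG. They were cytospun, mounted and imaged by fluorescence microscopy (×40/0.7 NA); PMNs came from four donors.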

Bax [5] = experiment: Bax cleavage in PMN lysates, Western blot; type: cell-based, human; conditions: PMN lysate, 16 h; proteins 1 μM, peptides 100 μM; six donors
caspase-3 [6] = experiment: Caspase-3 cleavage in PMN lysates, Western blot; type: cell-based, human; conditions: PMN lysate, 16 h; proteins 1 μM, peptides 100 μM; six donors
[7] = target: recombinant purified integrin αMβ2 (Homo sapiens, UniProt P05107+P11215); experiment: Solid-phase binding to purified αMβ2; conditions: higher for Plg than for Ang(1–4)
Chain of recombinant purified integrin αMβ2 (P05107 23-769, other chains not shown): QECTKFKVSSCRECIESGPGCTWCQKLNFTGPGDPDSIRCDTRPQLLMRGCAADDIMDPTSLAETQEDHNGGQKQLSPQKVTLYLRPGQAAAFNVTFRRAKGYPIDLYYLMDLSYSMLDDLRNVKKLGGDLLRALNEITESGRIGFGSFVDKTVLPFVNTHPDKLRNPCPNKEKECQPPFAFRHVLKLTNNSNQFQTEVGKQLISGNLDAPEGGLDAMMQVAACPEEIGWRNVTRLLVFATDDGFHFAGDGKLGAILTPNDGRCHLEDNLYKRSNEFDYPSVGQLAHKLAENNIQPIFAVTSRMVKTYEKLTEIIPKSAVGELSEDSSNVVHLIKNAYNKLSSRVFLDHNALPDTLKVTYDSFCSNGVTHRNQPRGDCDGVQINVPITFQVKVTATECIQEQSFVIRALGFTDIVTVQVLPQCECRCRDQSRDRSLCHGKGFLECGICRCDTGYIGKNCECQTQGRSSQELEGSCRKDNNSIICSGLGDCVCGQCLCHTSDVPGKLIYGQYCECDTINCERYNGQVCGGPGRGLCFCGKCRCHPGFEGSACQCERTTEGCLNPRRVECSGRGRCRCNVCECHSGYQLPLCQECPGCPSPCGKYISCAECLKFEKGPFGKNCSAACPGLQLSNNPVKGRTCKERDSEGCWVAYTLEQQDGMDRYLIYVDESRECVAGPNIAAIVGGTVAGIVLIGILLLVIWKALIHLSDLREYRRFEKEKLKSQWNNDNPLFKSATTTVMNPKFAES
Procedure, shortened: (§4)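 Purified recombinant αMβ2, αM or β2 (from HEK293 lines) was coated overnight at 4°C in TBS with 10 mM n-octyl-β-D-glucopyranoside and postcoated with 0.5% PVP for 1 h at 37°C. Biotinylated Plg or Ang(1–4) (0–10 μM) was bound for 2 h at 37°C in the same buffer plus 1 mM CaCl₂/MgCl₂. Binding was detected with alkaline phosphatase–avidin and pNPP at A405. Kd came from a one-site binding fit.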

ERK1/2 [8] = experiment: ERK1/2 phosphorylation in transfected K562 cells, Western blot; type: cell-based, human; conditions: 37 °C
Procedure, shortened: as §2

Akt [9] = experiment: Akt phosphorylation in PMNs, Western blot; type: cell-based, human; conditions: PMN stimulated with 1 nM PMA, 30 min, 37 °C; proteins 1 μM, peptides 100 μM
Procedure, shortened: as §1

caspase-8 [10] = experiment: Caspase-8 cleavage in PMN lysates, Western blot; type: cell-based, human; conditions: PMN lysate, 16 h; proteins 1 μM, peptides 100 μM; six donors
[11] = target: recombinant purified β2 subunit (Homo sapiens, UniProt P05107); experiment: Solid-phase binding to purified β2 subunit; conditions: solid-phase binding, αM versus β2
Chain of recombinant purified β2 subunit (P05107 23-769): as the sequence (P05107 23-769, other chains not shown) above
Procedure, shortened: as §4

caspase-8 [12] = experiment: Caspase-8 cleavage in K562 cell lysates, Western blot; type: cell-based, human; conditions: K562 αMβ2 transfectants, 24 h, 37 °C; proteins 1 μM, peptides 100 μM
Bax [13] = experiment: Bax cleavage in K562 cell lysates, Western blot; type: cell-based, human; conditions: K562 αMβ2 transfectants, 24 h, 37 °C; proteins 1 μM, peptides 100 μM
human PMNs = conditions: Plg 1 μM, 16 h, 37 °C; media alone 90 ± 21; mean ± SEM, n = 6
β2 subunit on K562 cells = experiment: Soluble ligand binding to K562 cells expressing β2, FACS; design: species or system human; conditions: 40 min, 37 °C
Procedure, shortened: as §3

caspase-3 [14] = experiment: Caspase-3 cleavage in K562 cell lysates, Western blot; type: cell-based, human; conditions: K562 αMβ2 transfectants, 24 h, 37 °C; proteins 1 μM, peptides 100 μM
αM subunit on K562 cells = experiment: Soluble ligand binding to K562 cells expressing αM, FACS; design: species or system human; conditions: 40 min, 37 °C
Procedure, shortened: as §3

With plasminogen [Plg] the “competition with annexin V-FITC binding” value (apoptotic PMNs) was “did not compete with annexin V-FITC binding at any concentration tested”, the ERK1/2 activation (ERK1/2 [1]) was “induced ERK1/2 activation” and the “Akt phosphorylation, αM, β2 and mock cells” value (Akt [2]; K562 expressing αM or β2, or mock-transfected, 30 min) was “not in K562 cells expressing the individual αM or β2 subunits (Fig. 6A) or mock-transfected cells”. For the same substance, the “Akt activation, tailless and chimeric αMβ2” value (Akt [2]; K562 expressing αM(1119Δ)β2, αMβ2(728Δ) or αM/αLβ2, Plg, 30 min) was “no Akt activation could be detected”, the “Akt phosphorylation, αMβ2 cells” value (Akt [2]; K562 expressing αMβ2, 30 min) was “robust Akt phosphorylation” and the “adhesion to Plg versus wild type” value [3] was “enhanced adhesion to Plg”. For the same substance, the “K562 early/late apoptosis (% annexin V+ cells), mock” value [4] was 78 ± 10%, the “soluble ligand binding, αMβ2 cells (in words)” value (αMβ2 on K562 cells) was “bound both ligands” and the “αMβ2 macroclusters on PMN surface” value (αMβ2) was “detected”. The “22-kDa Bax fragment” value (Bax [5]) was “absent”, the “18-kDa caspase-3 fragment” value (caspase-3 [6]) was “absent” and the “affinity of αMβ2 for Plg relative to Ang(1–4)” value [7] was ~ 10 fold. For the same substance, the “ERK1/2 activation, αM cells” value (ERK1/2 [8]; K562 expressing αM, 30 min) was “strongly induced”, the “ERK1/2 activation, αMβ2 cells” value (ERK1/2 [8]; K562 expressing αMβ2, 30 min) was “strongly induced” and the “ERK1/2 phosphorylation, mock and β2 cells” value (ERK1/2 [8]; K562 mock or expressing β2, 30 min) was “poorly induced”. For the same substance, the Akt phosphorylation (Akt [9]) was “robust Akt phosphorylation”, the caspase-8 fragment (caspase-8 [10]) was “absent” and the “recognition by individual integrin subunits (in words)” value [11] was “interacted with the individual αM and β2 subunits with similar affinities”. For the same substance, the “caspase-8 cleavage product, αMβ2 cells” value (caspase-8 [12]) was “not detected”, the “Bax cleavage product, αMβ2 cells” value (Bax [13]) was “not detected” and the “PMN early/late apoptosis (% annexin V+ cells), Plg alone” value (human PMNs) was 32 ± 10% and 32 ± 105%. For the same substance, the “soluble ligand binding, β2 cells (in words)” value (β2 subunit on K562 cells) was “bound soluble Plg”, the “caspase-3 cleavage product, αMβ2 cells” value (caspase-3 [14]) was “not detected” and the “soluble ligand binding, αM cells (in words)” value (αM subunit on K562 cells) was “bound both ligands”.
